In ChEMBL document CHEMBL3616436, “Synthesis, cytotoxicity and antimicrobial activity of thiourea derivatives incorporating 3-(trifluoromethyl)phenyl moiety” (Eur J Med Chem, 2015):
Active and inactive are the calls of the source. The rule behind the calls is not given here.

Legend:
Pseudomonas aeruginosa [1] = assay: Antimicrobial activity against Pseudomonas aeruginosa ATCC 27863 after 18 hrs by twofold serial microdilution method; format: functional, organism-based
Poliovirus 1 = assay: Antiviral activity against Poliovirus type 1 ATCC VR-1562 infected in African green monkey Vero 76 cells assessed as reduction of virus-plaque formation after 2 days by crystal violet staining; format: functional, organism-based; details: Enterovirus C, ATCC VR-1562, Vero, 48 h
Escherichia coli [2] = assay: Antimicrobial activity against Escherichia coli NCTC 8196 after 18 hrs by twofold serial microdilution method; format: functional, organism-based
Vaccinia virus = assay: Antiviral activity against Human Vaccinia virus ATCC VR-1549 infected in African green monkey Vero 76 cells assessed as reduction of virus-plaque formation after 3 days by crystal violet staining; format: functional, organism-based; details: Orthopoxvirus vaccinia, ATCC VR-1549, Vero, 72 h
Candida albicans [3] = assay: Antimicrobial activity against Candida albicans ATCC 90028 after 24 hrs by twofold serial microdilution method; format: functional, organism-based
Pseudomonas aeruginosa [4] = assay: Antimicrobial activity against Pseudomonas aeruginosa ATCC 15442 after 18 hrs by twofold serial microdilution method; format: functional, organism-based
Yellow fever virus = assay: Antiviral activity against Yellow fever virus 17D infected in BHK cells assessed as protection against virus-induced cytopathogenicity after 3 to 4 days by MTT assay; format: functional, cell-based
Escherichia coli [5] = assay: Antimicrobial activity against Escherichia coli ATCC 10538 after 18 hrs by twofold serial microdilution method; format: functional, organism-based
[6] = Cytotoxicity against African green monkey Vero 76 cells assessed as cell viability after 48 to 96 hrs by crystal violet staining; format: cell-based; details: chlorocebus sabaeus
[7] = Cytotoxicity against bovine MDBK cells assessed as cell viability after 48 to 96 hrs by MTT assay; format: cell-based, Bos taurus; details: cattle
[8] = test system: Mammalian orthoreovirus 1; assay: Antiviral activity against Reovirus type-1 ATCC VR-214 infected in BHK cells assessed as protection against virus-induced cytopathogenicity after 3 to 4 days by MTT assay; format: functional, cell-based; details: Mammalian orthoreovirus 1, ATCC VR-214, BHK
Summary of the method: (§1)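 Cells seeded in 96-well plates (BHK 5x10^4, MDBK 3x10^4 cells/well), grown overnight to confluence, infected at m.o.i. 0.01 (BHK for Reo-1, MDBK for BVDV); serial compound dilutions in maintenance medium with 0.5% inactivated FBS added after 1 h; viability by MTT after 3–4 days at 37°C; EC50 for 50% protection by linear regression.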

[9] = Cytotoxicity against BHK cells assessed as cell viability after 48 to 96 hrs by MTT assay; format: cell-based, Mesocricetus auratus; details: hamster
Human alphaherpesvirus 1 = assay: Antiviral activity against Human herpesvirus 1 KOS ATCC VR-1493 infected in African green monkey Vero 76 cells assessed as reduction of virus-plaque formation after 3 days by crystal violet staining; format: functional, organism-based; details: Human alphaherpesvirus 1, KOS ATCC VR1493, Vero, 72 h
Summary of the method: (§2)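 Plaque reduction: Vero-76 at 2x10^5 cells/well grown to confluent monolayers, infected 2 h at 50–100 PFU/well; after removing unadsorbed virus, overlay of D-MEM, 1% inactivated FBS, 0.75% methylcellulose with or without serial compound dilutions; 3 days at 37°C, fixed and stained with crystal violet in 50% ethanol, plaques counted; EC50 by linear regression.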

[10] = test system: Bordetella bronchiseptica; assay: Antimicrobial activity against Bordetella bronchiseptica ATCC 4617 after 18 hrs by twofold serial microdilution method; format: functional, organism-based
[11] = test system: Vesicular stomatitis virus; assay: Antiviral activity against Vesicular stomatitis virus ATCC VR 1540 infected in African green monkey Vero 76 cells assessed as reduction of virus-plaque formation after 2 days by crystal violet staining; format: functional, organism-based; details: ATCC VR 1540, Vero, 48 h
[12] = Cytotoxicity against human MT4 cells; format: cell-based
Candida parapsilosis = assay: Antimicrobial activity against Candida parapsilosis ATCC 22019 after 24 hrs by twofold serial microdilution method; format: functional, organism-based
Escherichia coli [13] = assay: Antimicrobial activity against Escherichia coli ATCC 25922 after 18 hrs by twofold serial microdilution method; format: functional, organism-based
[14] = Antiviral activity against Bovine viral diarrhea virus 1-NADL ATCC VR-534 infected in MDBK cells assessed as protection against virus-induced cytopathogenicity after 3 to 4 days by MTT assay; format: functional, cell-based; details: Bovine viral diarrhea virus isolates and strains, ATCC VR-534, MDBK; summary of the method: as §1
CCRF-SB = assay: Cytotoxicity against human CCRF-SB cells after 96 hrs by MTT assay; format: functional
Summary of the method: (§3)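 Leukaemia/lymphoma lines seeded at 1×10^5 cells/ml in RPMI-1640 with 10% FCS and penicillin/streptomycin; incubated with serial dilutions at 37°C, 5% CO2; viability by MTT after 96 h; value is concentration reducing proliferation by 50%, with untreated controls undergoing at least three rounds of multiplication.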

WIL2-NS = assay: Cytotoxicity against human WIL2-NS cells after 96 hrs by MTT assay; format: functional; summary of the method: as §3
Coxsackievirus B5 = assay: Antiviral activity against Human coxsackievirus B5 ATCC VR-29 infected in African green monkey Vero 76 cells assessed as reduction of virus-plaque formation after 3 days by crystal violet staining; format: functional, organism-based; details: Enterovirus B, ATCC VR-29, Vero, 72 h; summary of the method: as §2
Pseudomonas aeruginosa [15] = assay: Antimicrobial activity against Pseudomonas aeruginosa NCTC 6749 after 18 hrs by twofold serial microdilution method; format: functional, organism-based
[16] = test system: Human immunodeficiency virus 1; assay: Antiviral activity against HIV1 3B infected in human MT4 cells assessed as protection against virus-induced cytopathogenicity by MTT assay; format: functional, organism-based; details: Human immunodeficiency virus 1, 3B
Candida albicans [17] = assay: Antimicrobial activity against Candida albicans ATCC 10231 after 24 hrs by twofold serial microdilution method; format: functional, organism-based
CCRF-CEM = assay: Cytotoxicity against human CCRF-CEM cells after 96 hrs by MTT assay; format: functional; summary of the method: as §3

In the case of FC(F)(F)c1cccc(NC(=S)Nc2ccc(I)cc2)c1, the Activity (Pseudomonas aeruginosa [1]) is reported as “inactive”, the EC50 (Poliovirus 1) is reported as over 9.5 µM and the Activity (Escherichia coli [2]) is reported as “inactive”. For the same compound, the EC50 (Vaccinia virus) was over 9.5 µM, the Activity (Candida albicans [3]) was “inactive” and the Activity (Pseudomonas aeruginosa [4]) was “inactive”. The EC50 (Yellow fever virus) was over 9.4 µM, the Activity (Escherichia coli [5]) was “inactive” and the CC50 [6] was 9.5 µM. The CC50 [7] was 9.5 µM, the EC50 [8] was over 9.4 µM and the CC50 [9] was 9.4 µM. For the same compound, the EC50 (Human alphaherpesvirus 1) was over 9.5 µM, the Activity [10] was “inactive” and the EC50 [11] was over 9.5 µM. For the same compound, the CC50 [12] was 10 µM, the Activity (Candida parapsilosis) was “inactive” and the Activity (Escherichia coli [13]) was “inactive”. It also gave an EC50 [14] of over 9.5 µM, a CC50 (CCRF-SB) of 9.1 µM and a CC50 (WIL2-NS) of 8 µM. For the same compound, the EC50 (Coxsackievirus B5) was over 9.5 µM, the Activity (Pseudomonas aeruginosa [15]) was “inactive” and the EC50 [16] was over 10.5 µM. The Activity (Candida albicans [17]) was “inactive” and the CC50 (CCRF-CEM) was 8 µM.
